Measurements published in ChEMBL document CHEMBL1123598, “Inactivation of thymidylate synthase at an alternate high-affinity binding site” (J Med Chem, 1987).

Target: T1, Thymidylate synthase (Lactobacillus casei) (UniProt P00469)
T1 sequence (whole entry): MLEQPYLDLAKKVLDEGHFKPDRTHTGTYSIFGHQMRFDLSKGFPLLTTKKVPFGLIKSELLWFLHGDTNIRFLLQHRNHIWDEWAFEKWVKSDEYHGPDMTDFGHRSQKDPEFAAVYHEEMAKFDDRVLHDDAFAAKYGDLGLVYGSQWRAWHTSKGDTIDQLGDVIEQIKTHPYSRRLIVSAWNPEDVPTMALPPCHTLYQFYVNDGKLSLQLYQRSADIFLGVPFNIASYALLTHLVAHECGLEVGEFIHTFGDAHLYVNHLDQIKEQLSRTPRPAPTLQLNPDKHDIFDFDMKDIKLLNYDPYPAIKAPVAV
Test: Kinetic constant for the inactivation of Lactobacillus casei thymidylate synthase was determined at the concentration of 60 uM in the absence of substrate
Details: Lacticaseibacillus casei
Outline: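 Enzyme (sp act. 3.2 μM mg⁻¹ min⁻¹) incubated with inhibitor in 0.1 M phosphate buffer, pH 6.8, 30 °C, with no substrate or with substrate at the stated concentration. Aliquots were withdrawn at intervals and residual activity was measured with 50 μM substrate in a 60-s assay. k_obsd was taken from activity loss; k2 and Ka came from the double-reciprocal plot of 1/k_obsd vs 1/[inhibitor].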

k: 5 se-1
SMILES: CC1=CC(=O)c2ccccc2C1=O
